# From ChEMBL document CHEMBL4346672, “Antimicrobial and KPC/AmpC inhibitory activity of functionalized benzosiloxaboroles” (Eur J Med Chem, 2019)
# Activity calls are given as the source filed them. No cut-off for these calls is given here.
# Assays:
# [1] = Dissociation constant, pKa1 of compound in 0.1 M NaOH by potentiometric analysis; assay type: physicochemical
# [2] = system: Saccharomyces cerevisiae; assay: Antifungal activity against Saccharomyces cerevisiae ATCC 9763 diameter of zone inhibition incubated for 24 hrs by CLSI disc diffusion method; assay type: functional
# Procedure, shortened: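 Disc-diffusion run on Mueller-Hinton II agar with 2% glucose and 0.5 mg/L methylene blue, using compounds in DMSO. Yeast was precultured on Sabouraud dextrose agar (24–48 h, 30 °C). Zones read after 24 h at 35 °C.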
# [3] = system: Burkholderia cepacia; assay: Antibacterial activity against Burkholderia cepacia ATCC 25416 assessed as diameter of zone inhibition measured after 18 hrs by CLSI disc diffusion method; assay type: functional
# Procedure, shortened: (§1)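 Disc diffusion on Mueller-Hinton II agar. Compounds dissolved in DMSO. Strains stored at -80 °C and subcultured twice on tryptic soy agar before testing. Inhibition zones read after 35 °C, 18 h.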
# [4] = system: Candida albicans; assay: Antifungal activity against Candida albicans ATCC 90028 assessed as diameter of zone inhibition incubated for 24 hrs by CLSI disc diffusion method; assay type: functional
# Procedure, shortened: (§2)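 Yeast disc diffusion on Mueller-Hinton agar supplemented with 2% glucose and 0.5 mg/L methylene blue. Compounds in DMSO. Yeasts subcultured on Sabouraud dextrose agar before testing. Zones read after 35 °C, 24 h.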
# [5] = system: Staphylococcus aureus; assay: Antibacterial activity against Staphylococcus aureus ATCC 6538P measured after 18 hrs by CLSI broth dilution method; assay type: functional
# Procedure, shortened: (§3)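 Broth MIC in Mueller-Hinton II broth following CLSI, compounds dissolved in DMSO. Strains subcultured twice on tryptic soy agar before testing. Growth read after 35 °C, 18 h.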
# [6] = system: Pichia kudriavzevii; assay: Antifungal activity against Candida krusei ATCC 6258 assessed as diameter of zone inhibition incubated for 24 hrs by CLSI disc diffusion method; assay type: functional; procedure, shortened: as §2
# [7] = system: Stenotrophomonas maltophilia; assay: Antibacterial activity against Stenotrophomonas maltophilia ATCC 13637 assessed as fold reduction of MIC in presence of efflux pump inhibitor PAbetaN incubated for 18 hrs by broth microdilution method; assay type: functional
# Procedure, shortened: (§4)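 MICs determined with and without PAβN at 50 mg/L in Mueller-Hinton broth containing 1 mM MgSO₄. 2-fold serial dilutions per CLSI. Fold change taken from the paired MICs after 35 °C, 18 h.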
# [8] = system: Stenotrophomonas maltophilia; assay: Antibacterial activity against Stenotrophomonas maltophilia ATCC 13637 measured after 18 hrs by CLSI broth dilution method; assay type: functional; conditions: ATCC 13637, 18 h; procedure, shortened: as §3
# [9] = system: Enterococcus faecium; assay: Antibacterial activity against Enterococcus faecium ATCC 6057 assessed as diameter of zone inhibition measured after 18 hrs by CLSI disc diffusion method; assay type: functional; procedure, shortened: as §1
# [10] = system: Bacillus subtilis; assay: Antibacterial activity against Bacillus subtilis ATCC 6633 assessed as diameter of zone inhibition measured after 18 hrs by CLSI disc diffusion method; assay type: functional; procedure, shortened: as §1
# [11] = system: Stenotrophomonas maltophilia; assay: Antibacterial activity against Stenotrophomonas maltophilia ATCC 13637 assessed as diameter of zone inhibition measured after 18 hrs by CLSI disc diffusion method; assay type: functional; procedure, shortened: as §1
# [12] = system: Proteus mirabilis; assay: Antibacterial activity against Proteus mirabilis ATCC 12453 measured after 18 hrs by CLSI broth dilution method; assay type: functional; conditions: ATCC 12453, 18 h; procedure, shortened: as §3
# [13] = system: Escherichia coli; assay: Antibacterial activity against Escherichia coli ATCC 25922 measured after 18 hrs by CLSI broth dilution method; assay type: functional; conditions: ATCC 25922, 18 h; procedure, shortened: as §3
# [14] = system: Enterobacter cloacae; assay: Antibacterial activity against Enterobacter cloacae DSM 6234 measured after 18 hrs by CLSI broth dilution method; assay type: functional; conditions: DSM 6234, 18 h; procedure, shortened: as §3
# [15] = system: Candida albicans; assay: Antifungal activity against Candida albicans ATCC 90028 assessed as decrease in fungal cell growth at 0.78 to 12.5 mg/L incubated for 24 hrs by CLSI broth dilution method; assay type: functional; conditions: ATCC 90028, 24 h
# Procedure, shortened: (§5)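 Yeast broth dilution in RPMI 1640 with 2% glucose, compounds in DMSO. Yeasts pre-grown on Sabouraud dextrose agar. Growth read after 35 °C, 24 h.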
# [16] = system: Serratia marcescens; assay: Antibacterial activity against Serratia marcescens ATCC 13880 measured after 18 hrs by CLSI broth dilution method; assay type: functional; conditions: ATCC 13880, 18 h; procedure, shortened: as §3
# [17] = system: Pseudomonas aeruginosa; assay: Antibacterial activity against Pseudomonas aeruginosa ATCC 27853 assessed as diameter of zone inhibition measured after 18 hrs by CLSI disc diffusion method; assay type: functional, organism-based; procedure, shortened: as §1
# [18] = system: Enterobacter cloacae; assay: Antibacterial activity against Enterobacter cloacae DSM 6234 assessed as fold reduction of MIC in presence of efflux pump inhibitor PAbetaN incubated for 18 hrs by broth microdilution method; assay type: functional; procedure, shortened: as §4
# [19] = system: Enterobacter cloacae; assay: Antibacterial activity against Enterobacter cloacae DSM 6234 assessed as diameter of zone inhibition measured after 18 hrs by CLSI disc diffusion method; assay type: functional; procedure, shortened: as §1
# [20] = system: Bordetella bronchiseptica; assay: Antibacterial activity against Bordetella bronchiseptica ATCC 4617 assessed as diameter of zone inhibition measured after 18 hrs by CLSI disc diffusion method; assay type: functional; procedure, shortened: as §1
# [21] = system: Candida tropicalis; assay: Antifungal activity against Candida tropicalis IBA 171 assessed as decrease in fungal cell growth at 0.78 to 12.5 mg/L incubated for 24 hrs by CLSI broth dilution method; assay type: functional; conditions: IBA 171, 24 h; procedure, shortened: as §5
# [22] = system: Pseudomonas aeruginosa; assay: Antibacterial activity against Pseudomonas aeruginosa ATCC 27853 assessed as fold reduction of MIC in presence of efflux pump inhibitor PAbetaN incubated for 18 hrs microdilution method; assay type: functional; procedure, shortened: as §4
# [23] = system: Meyerozyma guilliermondii; assay: Antifungal activity against Candida guilliermondii IBA 155 assessed as diameter of zone inhibition incubated for 24 hrs by CLSI disc diffusion method; assay type: functional; procedure, shortened: as §2
# [24] = system: Enterococcus faecalis; assay: Antibacterial activity against Enterococcus faecalis ATCC 29212 assessed as diameter of zone inhibition measured after 18 hrs by CLSI disc diffusion method; assay type: functional; procedure, shortened: as §1
# [25] = system: Acinetobacter baumannii; assay: Antibacterial activity against Acinetobacter baumannii ATCC 19606 measured after 18 hrs by CLSI broth dilution method; assay type: functional; conditions: ATCC 19606, 18 h; procedure, shortened: as §3
# [26] = system: Candida parapsilosis; assay: Antifungal activity against Candida parapsilosis ATCC 22019 assessed as decrease in fungal cell growth at 0.78 to 12.5 mg/L incubated for 24 hrs by CLSI broth dilution method; assay type: functional; conditions: Lodderomyces parapsilosis, ATCC 22019, 24 h; procedure, shortened: as §5
# [27] = system: Acinetobacter baumannii; assay: Antibacterial activity against Acinetobacter baumannii ATCC 19606 assessed as diameter of zone inhibition measured after 18 hrs by CLSI disc diffusion method; assay type: functional; procedure, shortened: as §1
# [28] = system: Pichia kudriavzevii; assay: Antifungal activity against Candida krusei ATCC 6258 assessed as decrease in fungal cell growth at 0.78 to 12.5 mg/L incubated for 24 hrs by CLSI broth dilution method; assay type: functional; conditions: ATCC 6258, 24 h; procedure, shortened: as §5
# [29] = system: Bordetella bronchiseptica; assay: Antibacterial activity against Bordetella bronchiseptica ATCC 4617 measured after 18 hrs by CLSI broth dilution method; assay type: functional; conditions: ATCC 4617, 18 h; procedure, shortened: as §3
# [30] = system: Staphylococcus aureus; assay: Antibacterial activity against Staphylococcus aureus ATCC 6538P assessed as diameter of zone inhibition measured after 18 hrs by CLSI disc diffusion method; assay type: functional; procedure, shortened: as §1
# [31] = system: Proteus mirabilis; assay: Antibacterial activity against Proteus mirabilis ATCC 12453 assessed as diameter of zone inhibition measured after 18 hrs by CLSI disc diffusion method; assay type: functional; procedure, shortened: as §1
# [32] = system: Escherichia coli; assay: Antibacterial activity against Escherichia coli ATCC 25922 assessed as diameter of zone inhibition measured after 18 hrs by CLSI disc diffusion method; assay type: functional; procedure, shortened: as §1
# [33] = system: Enterococcus faecium; assay: Antibacterial activity against Enterococcus faecium ATCC 6057 measured after 18 hrs by CLSI broth dilution method; assay type: functional; conditions: ATCC 6057, 18 h; procedure, shortened: as §3
Structure (SMILES),pKa [1],diameter of the inhibition zone (DIZ) [2],diameter of the inhibition zone (DIZ) [3],diameter of the inhibition zone (DIZ) [4],MIC [5],diameter of the inhibition zone (DIZ) [6],fold change (FC) [7],MIC [8],diameter of the inhibition zone (DIZ) [9],diameter of the inhibition zone (DIZ) [10],diameter of the inhibition zone (DIZ) [11],MIC [12],MIC [13],MIC [14],MIC [15],MIC [16],diameter of the inhibition zone (DIZ) [17],fold change (FC) [18],diameter of the inhibition zone (DIZ) [19],diameter of the inhibition zone (DIZ) [20],further results
C[Si]1(C)OB(O)c2ccc(B(O)O)cc21,7.7,inactive,inactive,inactive,200 µg/mL,inactive,8,400 µg/mL,12 mm,19 mm,12 mm,> 400 µg/mL,> 400 µg/mL,> 400 µg/mL,400 µg/mL,> 400 µg/mL,inactive,16,inactive,inactive,MIC [21]: 200 µg/mL; fold change (FC) [22]: 2; diameter of the inhibition zone (DIZ) [23]: inactive; diameter of the inhibition zone (DIZ) [24]: inactive; MIC [25]: > 400 µg/mL; MIC [26]: 200 µg/mL; diameter of the inhibition zone (DIZ) [27]: inactive; MIC [28]: 400 µg/mL; MIC [29]: > 400 µg/mL; diameter of the inhibition zone (DIZ) [30]: 14 mm; diameter of the inhibition zone (DIZ) [31]: inactive; diameter of the inhibition zone (DIZ) [32]: inactive; MIC [33]: 200 µg/mL
C[Si]1(C)OB(O)c2c(C=O)cc(F)c(F)c21,5.2,13 mm,inactive,11 mm,50 µg/mL,inactive,4,400 µg/mL,inactive,18 mm,inactive,> 400 µg/mL,> 400 µg/mL,> 400 µg/mL,400 µg/mL,> 400 µg/mL,inactive,64,inactive,inactive,MIC [21]: 200 µg/mL; fold change (FC) [22]: 4; diameter of the inhibition zone (DIZ) [23]: 12 mm; diameter of the inhibition zone (DIZ) [24]: inactive; MIC [25]: 400 µg/mL; MIC [26]: 100 µg/mL; diameter of the inhibition zone (DIZ) [27]: inactive; MIC [28]: > 400 µg/mL; MIC [29]: 400 µg/mL; diameter of the inhibition zone (DIZ) [30]: 21 mm; diameter of the inhibition zone (DIZ) [31]: inactive; diameter of the inhibition zone (DIZ) [32]: inactive; MIC [33]: 400 µg/mL
C[Si]1(C)OB(O)c2ccc(F)c(F)c21,6.1,30 mm,inactive,15 mm,25 µg/mL,17 mm,16,200 µg/mL,18 mm,28 mm,13 mm,> 400 µg/mL,> 400 µg/mL,> 400 µg/mL,100 µg/mL,> 400 µg/mL,inactive,32,inactive,inactive,MIC [21]: 6.25 µg/mL; fold change (FC) [22]: 32; diameter of the inhibition zone (DIZ) [23]: 30 mm; diameter of the inhibition zone (DIZ) [24]: inactive; MIC [25]: 200 µg/mL; MIC [26]: 12.5 µg/mL; diameter of the inhibition zone (DIZ) [27]: inactive; MIC [28]: 100 µg/mL; MIC [29]: > 400 µg/mL; diameter of the inhibition zone (DIZ) [30]: 32 mm; diameter of the inhibition zone (DIZ) [31]: 12 mm; diameter of the inhibition zone (DIZ) [32]: inactive; MIC [33]: 100 µg/mL
C[Si]1(C)OB(O)c2ccc(Cl)c(Cl)c21,6,36 mm,inactive,33 mm,6.25 µg/mL,29 mm,32,200 µg/mL,28 mm,33 mm,13 mm,> 400 µg/mL,400 µg/mL,> 400 µg/mL,12.5 µg/mL,> 400 µg/mL,inactive,64,inactive,12 mm,MIC [21]: 3.12 µg/mL; fold change (FC) [22]: 64; diameter of the inhibition zone (DIZ) [23]: 47 mm; diameter of the inhibition zone (DIZ) [24]: 21 mm; MIC [25]: 400 µg/mL; MIC [26]: 12.5 µg/mL; diameter of the inhibition zone (DIZ) [27]: inactive; MIC [28]: 12.5 µg/mL; MIC [29]: 100 µg/mL; diameter of the inhibition zone (DIZ) [30]: 23 mm; diameter of the inhibition zone (DIZ) [31]: inactive; diameter of the inhibition zone (DIZ) [32]: inactive; MIC [33]: 25 µg/mL
C[Si]1(C)OB(O)c2cc3c(c(F)c21)COB3O,6.3,inactive,inactive,inactive,3.12 µg/mL,inactive,16,200 µg/mL,16 mm,29 mm,14 mm,> 400 µg/mL,400 µg/mL,> 400 µg/mL,100 µg/mL,> 400 µg/mL,inactive,64,inactive,13 mm,MIC [21]: 100 µg/mL; fold change (FC) [22]: 8; diameter of the inhibition zone (DIZ) [23]: inactive; diameter of the inhibition zone (DIZ) [24]: 18 mm; MIC [25]: > 400 µg/mL; MIC [26]: 50 µg/mL; diameter of the inhibition zone (DIZ) [27]: inactive; MIC [28]: > 400 µg/mL; MIC [29]: 200 µg/mL; diameter of the inhibition zone (DIZ) [30]: 20 mm; diameter of the inhibition zone (DIZ) [31]: inactive; diameter of the inhibition zone (DIZ) [32]: inactive; MIC [33]: 50 µg/mL
